Experimental data: ChEMBL document CHEMBL3813637, “Synthesis and Antiproliferative and Metabolic Evaluations of Novel Securinine Derivatives” (ACS Med Chem Lett, 2016)

What was measured:
[1] = Antiproliferative activity against human HCT116 cells assessed as reduction in cell viability at 1 uM after 72 hrs by ATPlite assay; assay type: functional; settings: HCT-116, 72 h, read-out: GI
Method in brief: (§1)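 HCT-116 human colon cancer cells exposed to compound for 72 h at 20, 10 or 1 μM. Growth inhibition is expressed as percentage relative to nontreated cells.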

[2] = Antiproliferative activity against human HCT116 cells assessed as reduction in cell viability at 10 uM after 72 hrs by ATPlite assay; assay type: functional; settings: HCT-116, 72 h, read-out: GI; method in brief: as §1
[3] = Antiproliferative activity against human HCT116 cells assessed as reduction in cell viability at 20 uM after 72 hrs by ATPlite assay; assay type: functional; settings: HCT-116, 72 h, read-out: GI; method in brief: as §1
A-375 = test: Antiproliferative activity against human A375 cells assessed as reduction in cell viability after 72 hrs by ATPlite assay; assay type: functional, cell-based; settings: A-375, 72 h
Method in brief: (§2)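 IC50 determined in human cancer cell lines (HCT-116, A-375 melanoma, HL-60, A-549). Camptothecin and etoposide served as reference compounds.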

[4] = Antiproliferative activity against human HCT116 cells assessed as reduction in cell viability after 72 hrs by ATPlite assay; assay type: functional, cell-based; settings: HCT-116, 72 h; method in brief: as §2
A549 = test: Antiproliferative activity against human A549 cells assessed as reduction in cell viability after 72 hrs by ATPlite assay; assay type: functional, cell-based; settings: A549, 72 h
Method in brief: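 IC50 values were determined on a panel of four human cancer lines (HCT-116, A-549, HL-60, A-375), with camptothecin and etoposide as reference compounds.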

[5] = Antiproliferative activity against human HL60 cells assessed as reduction in cell viability after 72 hrs by ATPlite assay; assay type: functional, cell-based; settings: HL-60, 72 h; method in brief: as §2
[6] = Metabolic stability in mouse liver microsomes at 2 uM after 1 hr by ZQ-LC-MS analysis; assay type: ADME
Liver microsome [7] = test: Metabolic stability in human liver microsomes at 2 uM after 1 hr by ZQ-LC-MS analysis; assay type: ADME
Liver microsome [8] = test: Metabolic stability in rat liver microsomes at 2 uM after 1 hr by ZQ-LC-MS analysis; assay type: ADME
Plasma [9] = test: Metabolic stability in mouse plasma at 5 uM after 2 hrs by ZQ-LC-MS analysis; assay type: ADME, cell-free
Method in brief: (§3)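 Compounds were incubated in rat, mouse and human plasma for 120 min at 37 °C. The result is reported as the percentage of parent compound remaining.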

Plasma [10] = test: Metabolic stability in human plasma at 5 uM after 2 hrs by ZQ-LC-MS analysis; assay type: ADME, cell-free; method in brief: as §3
Plasma [11] = test: Metabolic stability in rat plasma at 5 uM after 2 hrs by ZQ-LC-MS analysis; assay type: ADME, cell-free; method in brief: as §3

Row | SMILES | inhibition of growth at 1 µM [1] | inhibition of growth at 10 µM [2] | inhibition of growth at 20 µM [3] | other results
1 | O=C1C=C2C(C#Cc3ccc(F)cc3)=C[C@@H]3C[C@@]2(O1)[C@H]1CCCCN31 | 87.3% | 99.9% | 100% | IC50 (A-375): 2820 nM; IC50 [4]: 2470 nM; IC50 (A549): 3990 nM; IC50 [5]: > 10000 nM
2 | CCN(CC)c1ccc(C#CC2=C[C@@H]3C[C@@]4(OC(=O)C=C24)[C@H]2CCCCN32)cc1 | 98.2% | 100% | 100% | –
3 | CCCCC#CC1=C[C@@H]2C[C@@]3(OC(=O)C=C13)[C@H]1CCCCN21 | 7.6% | 98.1% | 99.5% | –
4 | O=C1C=C2C(c3ccc(-c4ccccc4)cc3)=C[C@@H]3C[C@@]2(O1)[C@H]1CCCCN31 | 5.4% | 52.6% | 82.8% | –
5 | O=C1C=C2C(C#CCCCO)=C[C@@H]3C[C@@]2(O1)[C@H]1CCCCN31 | 5.9% | 64.3% | 96.9% | –
6 | O=C1C=C2C(c3ccc(Br)cc3)=C[C@@H]3C[C@@]2(O1)[C@H]1CCCCN31 | -5.2% | 23% | 60.1% | –
7 | O=C1C=C2C(c3ccco3)=C[C@@H]3C[C@@]2(O1)[C@H]1CCCCN31 | 6% | 23.8% | 45.5% | –
8 | CC[C@@]1(O)C(=O)OCc2c1cc1n(c2=O)Cc2cc3ccccc3nc2-1 [CAMPTOTHECIN] | – | – | – | IC50 (A-375): 13 nM; IC50 [4]: 3 nM; IC50 (A549): 9 nM; IC50 [5]: 35 nM
9 | O=C1C=C2C(c3ccc(F)cc3)=C[C@@H]3C[C@@]2(O1)[C@H]1CCCCN31 | 2.1% | 9.9% | 24% | –
10 | O=C1C=C2C(c3ccccc3)=C[C@@H]3C[C@@]2(O1)[C@H]1CCCCN31 | -3.8% | 9.2% | 24.1% | –
11 | CC(C)(C)c1ccc(C2=C[C@@H]3C[C@@]4(OC(=O)C=C24)[C@H]2CCCCN32)cc1 | 0.9% | 9.7% | 30.6% | –
12 | Cc1cccc(C2=C[C@@H]3C[C@@]4(OC(=O)C=C24)[C@H]2CCCCN32)c1 | 5.7% | 15.6% | 33.8% | –
13 | COC(=O)c1ccc(C2=C[C@@H]3C[C@@]4(OC(=O)C=C24)[C@H]2CCCCN32)cc1 | -3.6% | 10.5% | 23.9% | –
14 | O=C1C=C2C(C#CCCCCl)=C[C@@H]3C[C@@]2(O1)[C@H]1CCCCN31 | 6.1% | 97.8% | 99.2% | Stability [6]: Unstable; Stability (Liver microsome [7]): Unstable; Stability (Liver microsome [8]): Unstable
15 | O=C1C=C2C(c3ccc(C(F)(F)F)cc3)=C[C@@H]3C[C@@]2(O1)[C@H]1CCCCN31 | -1.5% | 47.9% | 80.4% | –
16 | O=C1C=C2C(C#CC3C=CCCC3)=C[C@@H]3C[C@@]2(O1)[C@H]1CCCCN31 (stereo not given in full) | 3.3% | 98.1% | 97.3% | –
17 | O=C1C=C2C(C#CC3CC3)=C[C@@H]3C[C@@]2(O1)[C@H]1CCCCN31 | 5.9% | 94.8% | 93.9% | –
18 | O=C1C=C2C(C#Cc3ccccc3C(F)(F)F)=C[C@@H]3C[C@@]2(O1)[C@H]1CCCCN31 | 55.8% | 99.9% | 100% | –
19 | Cc1ccc(C2=C[C@@H]3C[C@@]4(OC(=O)C=C24)[C@H]2CCCCN32)cc1 | 0.3% | 11.7% | 30% | –

Row | SMILES | inhibition of growth at 1 µM [1] | inhibition of growth at 10 µM [2] | inhibition of growth at 20 µM [3] | other results
20 | O=C1C=C2C(C#CCO)=C[C@@H]3C[C@@]2(O1)[C@H]1CCCCN31 | 5% | 94.9% | 98.9% | –
21 | CC(C)(C)OC(=O)NCCCC#CC1=C[C@@H]2C[C@@]3(OC(=O)C=C13)[C@H]1CCCCN21 | 60.1% | 98.8% | 99.9% | –
22 | CN(C)c1ccc(C2=C[C@@H]3C[C@@]4(OC(=O)C=C24)[C@H]2CCCCN32)cc1 | -1.4% | 5.6% | 19.3% | Stability (Plasma [9]): Stable; Stability [6]: Unstable; Stability (Plasma [10]): Stable; Stability (Liver microsome [7]): Unstable; Stability (Liver microsome [8]): Unstable; Stability (Plasma [11]): Stable
23 | O=C1C=C2C(C#Cc3ccc(N4CCCCC4)cc3)=C[C@@H]3C[C@@]2(O1)[C@H]1CCCCN31 | 98% | 100% | 100% | –
24 | O=C1C=C2C(C#Cc3ccccc3)=C[C@@H]3C[C@@]2(O1)[C@H]1CCCCN31 | 91.9% | 100% | 100% | Stability (Plasma [9]): Unstable; Stability [6]: Unstable; Stability (Plasma [10]): Unstable; Stability (Liver microsome [7]): Unstable; Stability (Liver microsome [8]): Unstable; Stability (Plasma [11]): Unstable
25 | C[Si](C)(C)C#CC1=C[C@@H]2C[C@@]3(OC(=O)C=C13)[C@H]1CCCCN21 | 10.1% | 99% | 99.3% | –
26 | O=Cc1ccc(C2=C[C@@H]3C[C@@]4(OC(=O)C=C24)[C@H]2CCCCN32)cc1 | -0.7% | 9.5% | 34.6% | –
27 | COc1cccc2c1C(=O)c1c(O)c3c(c(O)c1C2=O)C[C@@](O)(C(=O)CO)C[C@@H]3O[C@H]1C[C@H](N)[C@H](O)[C@H](C)O1 [DOXORUBICIN] | 99.6% | 94.3% | 95.6% | –
28 | CCCCCC#CC1=C[C@@H]2C[C@@]3(OC(=O)C=C13)[C@H]1CCCCN21 | 10.2% | 96.6% | 97.5% | –
29 | O=C1C=C2C(C#CC3CCCCC3)=C[C@@H]3C[C@@]2(O1)[C@H]1CCCCN31 | 49.3% | 99.8% | 100% | –
30 | CC(C)(C)C#CC1=C[C@@H]2C[C@@]3(OC(=O)C=C13)[C@H]1CCCCN21 | 25.2% | 98.8% | 100% | –
31 | Cc1ccc(C#CC2=C[C@@H]3C[C@@]4(OC(=O)C=C24)[C@H]2CCCCN32)cc1 | 64% | 100% | 100% | IC50 (A-375): 1750 nM; IC50 (A549): > 10000 nM; IC50 [5]: > 10000 nM
32 | CC(C)(C)OC(=O)NC1CCC(C#CC2=C[C@@H]3C[C@@]4(OC(=O)C=C24)[C@H]2CCCCN32)CC1 (stereo not given in full) | 93.4% | 100% | 100% | –
33 | O=C1C=C2C(I)=C[C@@H]3C[C@@]2(O1)[C@H]1CCCCN31 | 80.9% | 100% | 100% | –
34 | COc1cc([C@@H]2c3cc4c(cc3[C@@H](O[C@@H]3O[C@@H]5CO[C@@H](C)O[C@H]5[C@H](O)[C@H]3O)[C@H]3COC(=O)[C@H]23)OCO4)cc(OC)c1O [ETOPOSIDE] | – | – | – | IC50 [4]: > 10000 nM; IC50 [5]: 860 nM
35 | COc1ccc(C#CC2=C[C@@H]3C[C@@]4(OC(=O)C=C24)[C@H]2CCCCN32)cc1 | 98.3% | 100% | 100% | Stability (Plasma [9]): Unstable; Stability (Plasma [10]): Unstable; IC50 (A-375): 60 nM; IC50 [4]: 340 nM; IC50 (A549): 290 nM; IC50 [5]: 660 nM; Stability (Plasma [11]): Unstable
36 | CC(C)(O)C#CC1=C[C@@H]2C[C@@]3(OC(=O)C=C13)[C@H]1CCCCN21 | 10.3% | 91.6% | 97.7% | –
37 | CC(C)(C)OC(=O)NCC#CC1=C[C@@H]2C[C@@]3(OC(=O)C=C13)[C@H]1CCCCN21 | 79.3% | 100% | 100% | IC50 (A-375): 360 nM; IC50 [4]: 1660 nM; IC50 (A549): 2640 nM; IC50 [5]: 5000 nM
38 | O=C1C=C2C(C#Cc3cccnc3)=C[C@@H]3C[C@@]2(O1)[C@H]1CCCCN31 | 96.4% | 100% | 100% | IC50 (A-375): 950 nM; IC50 (A549): 4400 nM; IC50 [5]: > 10000 nM
